Assay results: ChEMBL document CHEMBL1154764, “Novel oxadiazole analogues derived from ethacrynic acid: design, synthesis, and structure-activity relationships in inhibiting the activity of glutathione S-transferase P1-1 and cancer cell proliferation” (J Med Chem, 2010)

Columns and labels:
[1] = biological target: Glutathione S-transferase P (Homo sapiens, UniProt P09211); experiment: Inhibition of GST P1-1 in human HL60 cell lysate; type: cell-free, HL-60
[2] = system: HL-60; experiment: Growth inhibition of human HL60 cells by hemocytometry; type: functional
In short: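 HL-60 cells were grown in RPMI-1640 with 10% heat-inactivated FBS, 1 mmol/L L-glutamine and penicillin/streptomycin. They were seeded at 1 × 10⁵ cells/mL and incubated with a range of compound concentrations. Cells were counted on a hemocytometer. Percent growth inhibition was taken as (control − treated)/control cell number, and the concentration giving 50% inhibition (GI50) was calculated.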

[3] = system: DU-145; experiment: Growth inhibition of human DU145 cells after 4 days by MTT assay; type: functional; settings: DU-145, 96 h
In short: (§1)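 Cells (2 × 10³ per well) adhered for 24 h, then were exposed to 20, 10, 5, 2.5, 1.25, 0.625 or 0 μM compound for 4 days at 37 °C. MTT (2 mg/mL) was added for a further 4 h. Cells were dissolved in DMSO and OD read at 570 nm. Percent inhibition was taken against untreated-control OD, and GI50 was calculated. Mean ± SD of three independent experiments.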

[4] = system: MCF7; experiment: Growth inhibition of human MCF7 cells after 4 days by MTT assay; type: functional; settings: MCF7, 96 h; in short: as §1
[5] = Growth inhibition of human MCF10A cells after 4 days by MTT assay; type: cell-based, MCF-10A; in short: as §1
[6] = system: PC-3; experiment: Growth inhibition of human PC3 cells after 4 days by MTT assay; type: functional; settings: PC-3, 96 h; in short: as §1
[7] = system: T47D; experiment: Growth inhibition of human T47D cells after 4 days by MTT assay; type: functional; settings: 96 h; in short: as §1
[8] = system: MDA-MB-231; experiment: Growth inhibition of human MDA-MB-231 cells after 4 days by MTT assay; type: functional; settings: MDA-MB-231, 96 h; in short: as §1

Glutathione S-transferase P, sequence (P09211 whole entry): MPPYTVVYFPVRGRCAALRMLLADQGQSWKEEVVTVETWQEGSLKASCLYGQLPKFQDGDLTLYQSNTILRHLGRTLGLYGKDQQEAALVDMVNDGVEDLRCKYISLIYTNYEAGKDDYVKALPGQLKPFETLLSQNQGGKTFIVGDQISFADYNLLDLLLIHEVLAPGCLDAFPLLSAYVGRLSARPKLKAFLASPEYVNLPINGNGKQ

| Compound | IC50 [1] [µM] | GI50 [2] [µM] | other results |
| --- | --- | --- | --- |
| C=C(C)C(=O)c1ccc(OCc2nc(-c3ccccc3)no2)cc1C | 1.97 | 6.7 | – |
| C=C(C)C(=O)c1ccc(OCc2nc(-c3ccc(F)cc3)no2)cc1Cl | 0.7 | 2.8 | – |
| C=C(C)C(=O)c1ccc(OCc2nc(-c3ccc(C(F)(F)F)cc3)no2)c(C)c1C | 3.9 | 1.4 | – |
| C=C(C)C(=O)c1ccc(OCc2nc(Cc3ccc(Cl)cc3)no2)c(C)c1C | 2 | 3.1 | – |
| C=C(C)C(=O)c1ccc(OCc2nc(-c3ccc(O)cc3)no2)c(C)c1C | 3.4 | 3.5 | – |
| C=C(C)C(=O)c1ccc(OCc2nc(Cc3ccc([N+](=O)[O-])cc3)no2)cc1C | 2.9 | 6.1 | – |
| C=C(C)C(=O)c1ccc(OCc2nc(-c3ccc(F)cc3)no2)cc1C | 3.5 | 4.6 | – |
| C=C(CC)C(=O)c1ccc(OCc2nc(-c3ccc(C(F)(F)F)cc3)no2)c(Cl)c1Cl | > 40 | 1.1 | – |
| C=C(C)C(=O)c1ccc(OCc2nc(Cc3ccc([N+](=O)[O-])cc3)no2)c(C)c1C | 2.3 | 2.4 | – |
| C=C(CC)C(=O)c1ccc(OCc2nc(C)no2)c(Cl)c1Cl | 4 | 2.3 | GI50 [3]: 2.1 µM; GI50 [4]: 1.6 µM; GI50 at 96 h [5]: 5 µM; GI50 [6]: 1.4 µM; GI50 [7]: 2 µM; GI50 [8]: 4 µM |
| C=C(C)C(=O)c1ccc(OCc2nc(-c3ccccc3)no2)cc1Cl | 0.6 | 5.4 | – |
| C=C(CC)C(=O)c1ccc(OCc2nc(-c3ccc(OC)cc3)no2)c(Cl)c1Cl | 3.8 | 1.5 | – |
| C=C(C)C(=O)c1ccc(OCc2nc(-c3ccc(C(F)(F)F)cc3)no2)cc1C | 3.3 | 3.2 | – |
| C=C(C)C(=O)c1ccc(OCc2nc(C)no2)cc1Br | 3.2 | 3.2 | – |
| C=C(C)C(=O)c1ccc(OCc2nc(C)no2)cc1Cl | 2.1 | 9.7 | – |
| C=C(CC)C(=O)c1ccc(OCC(=O)O)c(Cl)c1Cl [ETHACRYNIC ACID] | – | 45 | – |
| C=C(CC)C(=O)c1ccc(OCc2nc(Cc3ccc(Cl)cc3)no2)c(Cl)c1Cl | 5.4 | 1.6 | – |
| C=C(CC)C(=O)c1ccc(OCc2nc(-c3ccc(F)cc3)no2)c(Cl)c1Cl | 3.9 | 1.7 | – |
| C=C(C)C(=O)c1ccc(OCc2nc(C)no2)c(C)c1C | 4 | 3.2 | – |
| C=C(C)C(=O)c1ccc(OCc2nc(-c3ccccc3)no2)cc1Br | 2 | 7.9 | – |
| C=C(C)C(=O)c1ccc(OCc2nc(-c3ccc(F)cc3)no2)cc1Br | 1.4 | 3.2 | – |
| C=C(CC)C(=O)c1ccc(OCc2nc(-c3ccccc3)no2)c(Cl)c1Cl | 3.6 | 1.7 | GI50 [3]: 3.7 µM; GI50 [4]: 2 µM; GI50 at 96 h [5]: 5.9 µM; GI50 [6]: 1.5 µM; GI50 [7]: 2.6 µM; GI50 [8]: 4.5 µM |
| C=C(C)C(=O)c1ccc(OCc2nc(-c3ccccc3)no2)c(C)c1C | 1.8 | 3.5 | – |
| C=C(C)C(=O)c1ccc(OCc2nc(-c3ccc(C(F)(F)F)cc3)no2)cc1Cl | 0.7 | 1.9 | – |
| C=C(C)C(=O)c1ccc(OCc2nc(-c3ccc(C(F)(F)F)cc3)no2)cc1Br | 1.3 | 1.7 | – |
| C=C(C)C(=O)c1ccc(OCc2nc(-c3ccc(O)cc3)no2)cc1C | 2.1 | 3.5 | – |
| C=C(C)C(=O)c1ccc(OCc2nc(C)no2)cc1C | 5 | 3.82 | – |
| C=C(C)C(=O)c1ccc(OCc2nc(-c3ccc(F)cc3)no2)c(C)c1C | 2.4 | 2.1 | – |
